SMARCA2 activ = SMARCA2 (BRM) function activators, primary screen, cell-based, luminescence, high throughput; activation, % at 9.1 µM; MG213 cells, MMTV-luciferase reporter, dexamethasone, overnight; 370,000 tested, 1% active; in the data active means activation above about 7.8%;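 further: 0% = vehicle wells and 100% = reference activator wells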
MC4R ag barr = MC4R agonists recruiting beta-arrestin, primary screen, cell-based, luminescence, agonist arm of biased-ligand search; U2OS MC4R beta-arrestin complementation; percent of melanotan II response, DMSO zero; activation, % at 8.9 µM; 360,000 tested, 0.98% active;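 active means activation above a per-plate cutoff, the mean activation of sample wells on that plate plus 3 SD, cut at about 8% in these data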
Target sequence (P32245 whole entry, looked up): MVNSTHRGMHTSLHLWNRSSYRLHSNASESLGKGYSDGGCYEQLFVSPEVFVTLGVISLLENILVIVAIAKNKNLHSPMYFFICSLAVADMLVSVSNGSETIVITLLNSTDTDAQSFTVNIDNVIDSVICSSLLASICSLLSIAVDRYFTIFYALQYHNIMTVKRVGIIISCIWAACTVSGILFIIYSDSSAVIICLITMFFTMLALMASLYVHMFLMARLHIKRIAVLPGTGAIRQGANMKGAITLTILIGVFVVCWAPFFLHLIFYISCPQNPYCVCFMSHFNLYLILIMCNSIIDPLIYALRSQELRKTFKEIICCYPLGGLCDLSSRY
MPTP block = mitochondrial permeability transition pore inhibitors, primary screen, biochemical, isolated mouse mitochondria, absorbance; Ca2+ swelling absorbance, 30 min; inhibition, % at 10 µM; 360,000 tested, 1.4% active; AID 602449, 2012;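 active means inhibition of 50% or more, scaled per plate between neutral and stimulator controls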;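 further: 0% = DMSO wells given calcium and 100% = 1 mM EGTA wells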
ATG4B inh = ATG4B protease inhibitors, primary screen, biochemical, fluorescence, uHTS. AID 504462, 2011. inhibition, % at 8.33 µM. Cysteine protease ATG4B (Homo sapiens), Q9Y4P1. ATG4B cleavage of LC3-PLA2, NBD-HPC fluorescence, 1 h. 340,000 tested, 0.51% active; in the data active means inhibition above about 40%
MC4R antag cAMP = MC4R antagonists of cAMP signaling, primary screen, cell-based, TR-FRET, antagonist arm of biased-ligand search; 360,000 tested, 0.48% active; Melanocortin receptor 4 (Homo sapiens), P32245; inhibition, % at 6.5 µM; AID 540295, 2011; MC4R-expressing cells, MTII-stimulated cAMP, LANCE TR-FRET;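 active means inhibition above its plate's cutoff, the mean of tested wells on that plate plus 3 SD, cut at about 29% in these data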;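 further: 0% = Melanotan II alone and 100% = Melanotan II plus saturating MCL0020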
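Test system: U2OS cells stably expressing human melanocortin 4 receptor (MC4R); also added: Melanotan II challenge; compound: 6.5 µM single dose; timing: 30-min compound preincubation, 1-h Melanotan II challenge, 1-h detection, room temperature; signal: Eu-cAMP/anti-cAMP TR-FRET, emission 671 nm; repeats: one well per compound, no replicates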
MC4R barr ag = MC4R beta-arrestin agonists, retest, confirmation, cell-based, luminescence, U2OS; U2OS MC4R beta-arrestin recruitment; scaled DMSO 0%, Melanotan II 100%; activation, % at 8.9 µM; AID 602192, 2012; shares compounds with MC4R ag barr; 2,400 tested, 31% active;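 active means mean activation across replicates above the hit cutoff set in the earlier primary screen, cut at about 8% in these data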
MOR DOR agonist = agonists of MOR-DOR heterodimerization, counter-screen for MC4R biased agonist project, cell-based, luminescence. U2OS PathHunter beta-arrestin, beta-gal luminescence; percent of deltorphin B response, DMSO zero. activation, % at 9.2 µM. shares compounds with MC4R ag barr. 2,400 tested, 5.8% active. AID 602194, 2012;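 active means mean activation across replicates exceeds the hit threshold derived in the earlier primary screen, cut at about 18% in these data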;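 further: 100% = deltorphin B at 0.9 µM final and 0% = DMSO alone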
* = called active by the depositor. Hits are enriched below; roughly 4.1% of the tested compounds scored in any of these assays.

Screening COc1ccc(NC(=O)[C@@H]2CC=C[C@@H]3CCN(Cc4ccc(Cl)c(Cl)c4)C(=O)[C@@H]32)cc1 returned SMARCA2 activ -2, MC4R ag barr 13*, MPTP block -1, ATG4B inh 30, MC4R antag cAMP 4, MC4R barr ag 11* and MOR DOR agonist 3.
`CCOC(=O)N[C@H](C(=O)N1CCC[C@H]1C(=O)NC1CCCC1)C1CCCCC1` gave SMARCA2 activ -2.
COc1ccc(Cl)cc1NC(=O)c1c(-c2ccccc2)noc1C was read as SMARCA2 activ 0, MC4R ag barr 27*, MPTP block 0, ATG4B inh 9, MC4R antag cAMP -1, MC4R barr ag 0 and MOR DOR agonist 3.
CN(c1ccccc1)S(=O)(=O)c1cccc(NC(=O)CCNC(=O)c2ccc([N+](=O)[O-])cc2)c1 was read as SMARCA2 activ -4, MC4R ag barr -2, MPTP block 1, ATG4B inh -1 and MC4R antag cAMP -2.
Screening COc1ccc(/C=N/NC(=O)c2nc(-c3ccccc3)cc(-c3ccccc3)n2)cc1OC returned SMARCA2 activ 2, MC4R ag barr 19*, MPTP block -7, ATG4B inh 15, MC4R antag cAMP 11, MC4R barr ag 2 and MOR DOR agonist 4.
CCCCCCCCNC(=O)C1CSCCS(=O)(=O)N1Cc1ccc(OC)cc1 (centres undefined) was read as SMARCA2 activ -1.
`CSc1ncccc1C(=O)OCc1ccc([N+](=O)[O-])cc1` gave SMARCA2 activ -1, MC4R ag barr 12*, MPTP block 6, ATG4B inh -6, MC4R antag cAMP 2, MC4R barr ag 1 and MOR DOR agonist 3.
`O=C(NC(=S)Nc1ccccc1)c1cncc(C#Cc2ccccc2)c1` gave SMARCA2 activ -2, MC4R ag barr 14*, MPTP block 5, ATG4B inh -1, MC4R antag cAMP -1, MC4R barr ag 0 and MOR DOR agonist 2.
`O=C(N/N=C1\CCc2ccccc21)c1ccccc1Cl` gave SMARCA2 activ 3, MC4R ag barr -1, MPTP block 1, ATG4B inh 9 and MC4R antag cAMP -5.
For CC(C)=CC(=O)Nc1ccc(Cl)cc1 the results were SMARCA2 activ 7, MC4R ag barr 0, MPTP block 3, ATG4B inh 10 and MC4R antag cAMP 3.
Screening CCCN1C(=O)c2n[nH]c(C)c2C1c1ccc2c(c1)OCO2 (centres undefined) returned SMARCA2 activ -4.
COC(=O)c1c(NC(=O)CN2CCN(Cc3ccc4c(c3)OCO4)CC2)sc(C)c1C was read as SMARCA2 activ -2, MC4R ag barr 9.6*, MPTP block 2, ATG4B inh 13, MC4R antag cAMP 13, MC4R barr ag 8 and MOR DOR agonist 13.
For O=C(Nc1cccc(O)c1)c1cc2nc(-c3ccccc3)cc(-c3ccccc3)n2n1 the results were SMARCA2 activ -2, MC4R ag barr 12*, MPTP block -4, ATG4B inh -9, MC4R antag cAMP 16, MC4R barr ag 8 and MOR DOR agonist 5.
Screening Cc1ccc(Cn2cc(CN3[C@H](C)COc4cc(Br)ccc4S3(=O)=O)nn2)cc1 returned SMARCA2 activ 2.
COc1ccc(-c2ccc3c(n2)CCCN3S(=O)(=O)c2ccc(OC)cc2)cc1 was read as SMARCA2 activ -11.
For Cc1nc2c(ccc3nc(NC(=O)c4ccc5c(c4)OCCO5)sc32)s1 the results were SMARCA2 activ 8, MC4R ag barr 11*, MPTP block 1, ATG4B inh -20, MC4R antag cAMP 6, MC4R barr ag -3 and MOR DOR agonist 5.
`CC(C)Oc1ccc(OCCNC2CCCC2)cc1` gave SMARCA2 activ 0, MC4R ag barr -1, MPTP block 4, ATG4B inh -4 and MC4R antag cAMP -5.
`Cc1ccc(-c2ccc(/C=N\NC(=O)C3C(=O)NCC3c3ccccc3)o2)cc1Cl` (centres undefined) gave SMARCA2 activ 3, MC4R ag barr 13*, MPTP block -7, ATG4B inh -14, MC4R antag cAMP 2, MC4R barr ag 5 and MOR DOR agonist 2.
Cc1c(-c2ccccc2)nc(N)c(C#N)c1-c1ccco1 was read as SMARCA2 activ -1, MC4R ag barr 12*, MPTP block 4, ATG4B inh -5, MC4R antag cAMP -2, MC4R barr ag 2 and MOR DOR agonist 4.
`COc1ccc(-c2noc(CNC(=O)c3ccc4c(c3)OCO4)n2)cc1` gave SMARCA2 activ 0, MC4R ag barr -2, MPTP block 0, ATG4B inh -17 and MC4R antag cAMP 0.
For COc1cccc(-c2cnc3c(NC(C)=O)cc(-c4ccsc4)cn23)c1 the results were SMARCA2 activ 0, MC4R ag barr 37*, MPTP block 2, MC4R antag cAMP 25, MC4R barr ag 42* and MOR DOR agonist 3.
COC(=O)[C@]12C[C@H](CC(=O)NCc3ccc(C)o3)C(=O)N(CCc3ccc(OC)c(OC)c3)C1=C[C@H](C1CCCC1)O[C@@H]2C was read as SMARCA2 activ 4.
O=C1/C(=C/c2cccc([N+](=O)[O-])c2)CSc2ccc(Cl)cc21 was read as SMARCA2 activ -2, MC4R ag barr 11*, MPTP block 6, ATG4B inh 3, MC4R antag cAMP 5, MC4R barr ag -1 and MOR DOR agonist 2.
Screening Clc1ccc(Cn2ncc3c(N4CCN(c5ccccc5)CC4)ncnc32)cc1 returned SMARCA2 activ 0, MC4R ag barr 11*, MPTP block 0, MC4R antag cAMP 25, MC4R barr ag 17* and MOR DOR agonist 12.
For O=C(CSc1nc(-c2ccc(F)cc2)cs1)Nc1ccccn1 the results were SMARCA2 activ 1, MC4R ag barr 24*, MPTP block 3, ATG4B inh 4, MC4R antag cAMP -3, MC4R barr ag 2 and MOR DOR agonist 14.

Screening data deposited in PubChem by several laboratories.
